Laboratory results from ChEMBL document CHEMBL1152379, “Synthesis and evaluation of 3''- and 4''-deoxy and -fluoro analogs of the immunostimulatory glycolipid, KRN7000” (Bioorg Med Chem Lett, 2009).

Experiments:
Assay type in all cases: functional, cell-based
iNKT [1] = assay: Immunostimulatory activity in iNKT hybridoma 1.2 cells expressing TCR Vbeta8.2 assessed as IL2 level by ELISA
How it was run: (§1)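 Glycolipid pulsed at indicated amounts onto 1 × 10^5 A20 B lymphoma cells transfected to overexpress mouse CD1d, overnight. APCs washed, then cocultured with 2 × 10^5 Vα14 iNKT hybridoma cells (2H4 Vβ7, 1.2 Vβ8.2, 1.4 Vβ10) overnight. Supernatant IL-2 measured by ELISA as TCR-recognition readout. Dose-response curves, representative of three similar experiments.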

iNKT [2] = assay: Immunostimulatory activity in iNKT hybridoma 2H4 cells expressing TCR Vbeta7 assessed as IL2 level by ELISA; how it was run: as §1
iNKT [3] = assay: Immunostimulatory activity in iNKT hybridoma 1.4 cells expressing TCR Vbeta10 assessed as IL2 level by ELISA; how it was run: as §1

SMILES | Activity (iNKT [1]) | Activity (iNKT [2]) | Activity (iNKT [3])
CCCCCCCCCCCCCCCCCCCCCCCCCC(=O)N[C@@H](CO[C@H]1O[C@H](CO)[C@H](F)[C@H](O)[C@H]1O)[C@H](O)CCCCCCCCCCCCCCC | Dose-dependent effect | Dose-dependent effect | Dose-dependent effect
CCCCCCCCCCCCCCCCCCCCCCCCCC(=O)N[C@@H](CO[C@H]1O[C@H](CO)C[C@H](O)[C@H]1O)[C@H](O)CCCCCCCCCCCCCCC | Dose-dependent effect | Dose-dependent effect | –
CCCCCCCCCCCCCCCCCCCCCCCCCC(=O)N[C@@H](CO[C@H]1O[C@H](CO)[C@H](O)[C@H](F)[C@H]1O)[C@H](O)CCCCCCCCCCCCCCC | Dose-dependent effect | Dose-dependent effect | –
CCCCCCCCCCCCCCCCCCCCCCCCCC(=O)N[C@@H](CO[C@H]1O[C@H](CO)[C@H](O)C[C@H]1O)[C@H](O)CCCCCCCCCCCCCCC | Dose-dependent effect | Dose-dependent effect | –
CCCCCCCCCCCCCCCCCCCCCCCCCC(=O)N[C@@H](CO[C@H]1O[C@H](CO)[C@H](O)[C@H](O)[C@H]1O)[C@H](O)[C@H](O)CCCCCCCCCCCCCC | Dose-dependent effect | Dose-dependent effect | Dose-dependent effect
CCCCCCCCCCCCCCCCCCCCCCCCCC(=O)N[C@@H](CO[C@H]1O[C@H](CO)[C@H](O)[C@H](O)[C@H]1O)[C@H](O)CCCCCCCCCCCCCCC | Dose-dependent effect | Dose-dependent effect | Dose-dependent effect
